Laboratory results reported in PMC6698915 (Cancer chemotherapy and pharmacology, 2015).

Test: Plasma pharmacokinetics of buparlisib, non-compartmental analysis
Format: in vivo, human
Settings: oral; for AUC(0-t) / Cmax / Tmax: human, plasma; for AUC(0-t): AUC0–8 h
Outline: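 Patients on either platinum/taxane schedule received the oral PI3K-inhibitor test compound at 50 to 100 mg/day. Plasma was sampled on cycle 1/day 1 at 0, 15, 30 and 60 min and at 2, 3, 4.5, 6 and 8 h, plus day 8 pre-dose (taken as 168 h). Non-compartmental analysis: Cmax and Tmax observed; AUClast by linear trapezoidal rule; terminal rate constant by regression of the log-linear terminal phase.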

[1] = 50 mg, Group 1, 50 mg, n = 6, cycle 1/day 1, mean
[2] = 50 mg, Group 2, 50 mg, n = 4, cycle 1/day 1, mean
[3] = 80 mg, Group 1, 80 mg, n = 3, cycle 1/day 1, mean
[4] = 80 mg, Group 2, 80 mg, n = 6, cycle 1/day 1, mean
[5] = 100 mg, Group 1, 100 mg, n = 7, cycle 1/day 1, mean
[6] = 100 mg, Group 2, 100 mg, n = 4, cycle 1/day 1, mean

## Nc1cc(C(F)(F)F)c(-c2cc(N3CCOCC3)nc(N3CCOCC3)n2)cn1 [buparlisib]
[1]
  AUC(0-t): 1220 ng·h/mL
  Cmax: 285 ng/mL
  Tmax: 4.83 h
[2]
  AUC(0-t): 1520 ng·h/mL
  Cmax: 399 ng/mL
  Tmax: 2.13 h
[3]
  AUC(0-t): 2550 ng·h/mL
  Tmax: 3.67 h
[4]
  AUC(0-t): 1970 ng·h/mL
  Cmax: 555 ng/mL
  Tmax: 2.08 h
[5]
  AUC(0-t): 3460 ng·h/mL
  Cmax: 933 ng/mL
  Tmax: 1.71 h
[6]
  AUC(0-t): 3410 ng·h/mL
  Cmax: 960 ng/mL
  Tmax: 2.38 h
50 to 100 mg, with carboplatin + paclitaxel, Groups 1 and 2
  plasma exposure to buparlisib versus dose: dose-related increases in plasma exposure
